Source: ChEMBL document CHEMBL1145988, “A conformationally locked analogue of the anti-HIV agent stavudine. An important correlation between pseudorotation and maximum amplitude” (J Med Chem, 2003)

Columns and labels:
[1] = biological target: Human immunodeficiency virus type 1 reverse transcriptase (Human immunodeficiency virus 1, UniProt Q72547); assay: Inhibitory concentration required against Reverse transcriptase (RT)
Procedure, shortened: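 Wild-type HIV-1 RT (1.0 μg) extends -47 primer annealed to single-stranded M13mp18 DNA. Run 30 min at 37 °C, then TCA-precipitated, filtered, scintillation counted; duplicate.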

CCRF-CEM [2] = assay: Cytostatic concentration required to inhibit Human T-Lymphocyte (CEM) cells proliferation caused by HIV-1 (IIIB); format: functional
Procedure, shortened: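 CEM cell proliferation measured; value is concentration inhibiting proliferation by 50%.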

[3] = Effective concentration required to inhibit P24 antigen production in PHA-PBM cells exposed to HIV-1 LAI; format: functional, cell-based; conditions: Homo sapiens, PBMC
Procedure, shortened: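 PHA-stimulated PBM cells at 1×10^6/mL exposed to 50 TCID50 HIV-1 LAI with 10-fold serial drug dilutions, triplicate. p24 antigen measured by radioimmunoassay after 7 days of culture. EC50 set against p24 in drug-free controls.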

MT4 = assay: Effective concentration required to protect MT-4 cells against cytopathogenicity of HIV-1 LAI; format: functional, cell-based; conditions: Homo sapiens
Procedure, shortened: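 MT-4 cells (3×10^4) exposed to 100 TCID50 HIV-1 LAI and cultured with compound. Viability read by MTT assay on day 5. EC50 taken as 50% protection against cytopathogenicity; duplicate assays.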

CCRF-CEM [4] = assay: Effective concentration required to protect Human T-Lymphocyte (CEM) cells against cytopathogenicity of HIV-2 (ROD); format: functional, cell-based
Procedure, shortened: (§1)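 CEM cells at 4.5×10^5 cells/mL infected with 100 CCID50/mL of HIV-1 or HIV-2, then mixed 1:1 with compound dilutions (final 200, 40, 8, 0.32, 0.062 μg/mL) and held at 37 °C. Syncytia counted microscopically after 4–5 days. EC50 is the concentration preventing syncytium formation by 50%.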

CCRF-CEM [5] = assay: Effective concentration required to protect activity Human CEM/TK- cells against cytopathogenicity of HIV virus; format: functional, cell-based
MT2 = assay: Effective concentration required to protect MT-2 cells against cytopathogenicity of HIV-1 LAI; format: functional, cell-based; conditions: Homo sapiens
Procedure, shortened: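 MT-2 cells (2×10^3) challenged with 100 TCID50 HIV-1 LAI and cultured with compound. MTT read-out on day 7 gives EC50 for 50% protection; run in duplicate.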

CCRF-CEM [6] = assay: Effective concentration required to protect Human T-Lymphocyte (CEM) cells against cytopathogenicity of HIV-1 (IIIB); format: functional, cell-based; procedure, shortened: as §1

SMILES	IC50 [1] [nM]	EC50 [3] [nM]	EC50 (CCRF-CEM [4]) [nM]	EC50 (CCRF-CEM [5]) [nM]	EC50 (MT2) [nM]	EC50 (CCRF-CEM [6]) [nM]	CC50 (CCRF-CEM [2]) [nM]	EC50 (MT4) [nM]
Cc1cn([C@H]2C=C[C@@H](COP(=O)(O)OP(=O)(O)OP(=O)(O)O)O2)c(=O)[nH]c1=O	80							
Cc1cn([C@H]2C[C@H](N=[N+]=[N-])[C@@H](CO)O2)c(=O)[nH]c1=O [ZIDOVUDINE]					30			20

Second part, led by results:

IC50 [1] [nM]	EC50 [3] [nM]	EC50 (CCRF-CEM [4]) [nM]	EC50 (CCRF-CEM [5]) [nM]	EC50 (MT2) [nM]	EC50 (CCRF-CEM [6]) [nM]	SMILES	CC50 (CCRF-CEM [2]) [nM]	EC50 (MT4) [nM]
	60	1450	> 250000	6100	960	Cc1cn([C@H]2C=C[C@]3(CO)C[C@H]23)c(=O)[nH]c1=O	> 250000	6900
650						Cc1cn([C@H]2C=C[C@]3(COP(=O)(O)OP(=O)(O)OP(=O)(O)O)C[C@H]23)c(=O)[nH]c1=O		
	40	400	27000	1800	210	Cc1cn([C@H]2C=C[C@@H](CO)O2)c(=O)[nH]c1=O [STAVUDINE]	93000	710
